Activity calls are given as the source filed them. No cut-off for these calls is given here.
Assays:
Quadruplex DNA [1] = experiment: Stabilization of telomeric Htg24 G-quadruplex DNA (unknown origin) assessed as inhibition of DNA amplification at 20 uM by PCR analysis; type: nucleic-acid assay
Outline: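 Taq polymerase stop assay: Htg24 or its non-G4 mutant template (5 μM) with 2 μM of each oligomer, […] and ligand at 0–20 μM. Cycling was 94 °C for 5 min, then 30 cycles of 94/56/72 °C at 30 s each. Products were resolved on 15% PAGE and stained with SYBR Gold.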

HeLa [2] = experiment: Downregulation of hTERC mRNA expression in human HeLa cells at 5 to 20 uM by qRT-PCR analysis; type: functional, cell-based; details: dose 5-20 µM
Outline: (§1)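 HeLa cells were treated with graded compound concentrations, then incubated 36 h. RNA was extracted with Trizol/chloroform, reverse transcribed and quantified by qRT-PCR. GAPDH served as internal control, with relative expression by the ΔΔCt method; three independent experiments, mean ± SD.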

Quadruplex DNA [3] = experiment: Binding affinity to telomeric Htg24 G-quadruplex DNA (unknown origin) at pH 7.4 by fluorescence titration analysis; type: nucleic-acid assay
Quadruplex DNA [4] = experiment: Binding affinity to telomeric Htg24 G-quadruplex DNA (unknown origin) assessed as fold increase in fluorescence signal at 5 uM under pH condition 7.4 by fluorescence method; type: nucleic-acid assay
Outline: (§2)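 Ligand 5 μM with each nucleic acid at 15 μM in 10 mM Tris-HCl pH 7.4, 60 mM KCl; emission enhancement expressed as F/F0 against ligand without DNA.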

DNA = experiment: Binding affinity to ds26 DNA (unknown origin) assessed as dissociation constant by isothermal titration calorimetric analysis; type: nucleic-acid assay
Outline: (§3)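 ITC at 25 °C: DNA preannealed at 95 °C for 5 min, cooled and held at 4 °C overnight, in 25 mM KH2PO4, 60 mM KCl, pH 7.4, 0.5% DMSO. DNA 10 μM in cell, ligand 500 μM in syringe; 19 injections of 4 s, 150 s apart, 750 rpm stirring; blank heat subtracted before model fitting.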

HeLa [5] = experiment: Antiproliferative activity against human HeLa cells assessed as reduction in cell viability […] by MTT assay; type: functional, cell-based
[6] = system: Quadruplex DNA [UNDEFINED MUTATION]; experiment: Effect on confirmation of telomeric Htg24 G-quadruplex DNA T18G mutant (unknown origin) assessed as hybrid topology at 5 uM at pH 7.4 by circular dichroism analysis; type: nucleic-acid assay; details: Homo sapiens
Outline: (§4)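 CD spectra recorded on G4-DNA and ligand, each at 5 μM, in 10 mM Tris-HCl, pH 7.4, with 60 mM KCl. Scan range 220–340 nm in a 1 mm quartz cuvette, 1 nm bandwidth and step, 0.5 s/point. Each spectrum is the average of three scans.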

HeLa [7] = experiment: Downregulation of hTERT mRNA expression in human HeLa cells at 5 to 20 uM by qRT-PCR analysis; type: functional, cell-based; details: dose 5-20 µM; outline: as §1
[8] = system: Quadruplex DNA [UNDEFINED MUTATION]; experiment: Effect on confirmation of telomeric Htg24 G-quadruplex DNA G22C mutant (unknown origin) assessed as hybrid topology at 5 uM at pH 7.4 by circular dichroism analysis; type: nucleic-acid assay; details: Homo sapiens; outline: as §4
[9] = system: Quadruplex DNA [UNDEFINED MUTATION]; experiment: Binding affinity to telomeric Htg24 G-quadruplex DNA A14G mutant (unknown origin) assessed as negative fluorescence signal at 5 uM under pH condition 7.4 by fluorescence titration analysis; type: nucleic-acid assay; details: Homo sapiens
Outline: (§5)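 Ligand 5 μM mixed with wild-type or point-mutant Htg24 in Tris-HCl buffer with 60 mM KCl; signal change calculated as (F mutant − F wild type)/F wild type.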

[10] = system: Quadruplex DNA [UNDEFINED MUTATION]; experiment: Binding affinity to telomeric Htg24 G-quadruplex DNA G23C mutant (unknown origin) assessed as fluorescence signal at 5 uM under pH condition 7.4 by fluorescence titration analysis; type: nucleic-acid assay; details: Homo sapiens
Outline: (§6)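 Ligand held at 5 μM and mixed with each Htg24 point mutant in Tris-HCl buffer containing 60 mM KCl, pH 7.4. Fluorescence was read, and the signal change was computed as (F mutant − F wild type)/F wild type.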

[11] = system: Quadruplex DNA [UNDEFINED MUTATION]; experiment: Effect on confirmation of telomeric Htg24 G-quadruplex DNA G16T mutant (unknown origin) assessed as parallel topology at 5 uM at pH 7.4 by circular dichroism analysis; type: nucleic-acid assay; details: Homo sapiens; outline: as §4
MCF7 = experiment: Antiproliferative activity against human MCF7 cells assessed as reduction in cell viability […] by MTT assay; type: functional, cell-based
[12] = system: Quadruplex DNA [UNDEFINED MUTATION]; experiment: Effect on confirmation of telomeric Htg24 G-quadruplex DNA T12G mutant (unknown origin) assessed as hybrid topology at 5 uM at pH 7.4 by circular dichroism analysis; type: nucleic-acid assay; details: Homo sapiens; outline: as §4
Quadruplex DNA [13] = experiment: Binding affinity to telomeric Htg22 G-quadruplex DNA (unknown origin) assessed as dissociation constant by isothermal titration calorimetric analysis; type: nucleic-acid assay; outline: as §3
[14] = Drug uptake in nucleolus of human U87 cells assessed as disappearance of fluorescence signal at 5 uM for 30 mins co-stained with DAPI for 10 mins followed by treating with DNase and measured after 30 mins by confocal laser fluorescence microscopic analysis; type: ADME, subcellular; details: u-87mg atcc, 1.167 h, time 70 min
[15] = system: Quadruplex DNA [UNDEFINED MUTATION]; experiment: Effect on confirmation of telomeric Htg24 G-quadruplex DNA A14G mutant (unknown origin) assessed as hybrid topology at 5 uM at pH 7.4 by circular dichroism analysis; type: nucleic-acid assay; details: Homo sapiens; outline: as §4
[16] = system: Quadruplex DNA [UNDEFINED MUTATION]; experiment: Binding affinity to telomeric Htg24 G-quadruplex DNA G15C mutant (unknown origin) assessed as fluorescence signal at 5 uM under pH condition 7.4 by fluorescence titration analysis; type: nucleic-acid assay; details: Homo sapiens
[17] = system: Quadruplex DNA [UNDEFINED MUTATION]; experiment: Effect on confirmation of telomeric Htg24 G-quadruplex DNA G22A mutant (unknown origin) assessed as hybrid topology at 5 uM at pH 7.4 by circular dichroism analysis; type: nucleic-acid assay; details: Homo sapiens; outline: as §4
[18] = system: Quadruplex DNA [UNDEFINED MUTATION]; experiment: Effect on confirmation of telomeric Htg24 G-quadruplex DNA A20G mutant (unknown origin) assessed as hybrid topology at 5 uM at pH 7.4 by circular dichroism analysis; type: nucleic-acid assay; details: Homo sapiens; outline: as §4
[19] = system: Quadruplex DNA [UNDEFINED MUTATION]; experiment: Binding affinity to telomeric Htg24 G-quadruplex DNA G21C mutant (unknown origin) assessed as strong fluorescence signal at 5 uM under pH condition 7.4 by fluorescence titration analysis; type: nucleic-acid assay; details: Homo sapiens; outline: as §5
HeLa [20] = experiment: Effect on telomere length in human HeLa cells assessed as reduction of telomere length incubated for 18 days by qRT-PCR analysis; type: functional, cell-based; details: dose 0.5-4 µM, time 18.0 day
Outline: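 HeLa cells were treated with graded compound concentrations (0–4 μM) for 18 days. Genomic DNA was isolated by proteinase K digestion and phenol/chloroform extraction. Relative telomere length was measured by qPCR against hRPLPO using the ΔΔCt method; three independent experiments.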

[21] = system: Quadruplex DNA [UNDEFINED MUTATION]; experiment: Binding affinity to telomeric Htg24 G-quadruplex DNA T18G mutant (unknown origin) assessed as negative fluorescence signal at 5 uM under pH condition 7.4 by fluorescence titration analysis; type: nucleic-acid assay; details: Homo sapiens; outline: as §6
[22] = system: Quadruplex DNA [UNDEFINED MUTATION]; experiment: Binding affinity to telomeric Htg24 G-quadruplex DNA G17A mutant (unknown origin) assessed as negative fluorescence signal at 5 uM under pH condition 7.4 by fluorescence titration analysis; type: nucleic-acid assay; details: Homo sapiens; outline: as §5
Quadruplex DNA [23] = experiment: Binding affinity to telomeric Htg22 G-quadruplex DNA (unknown origin) assessed as fold increase in fluorescence signal at 5 uM under pH condition 7.4 by fluorescence method; type: nucleic-acid assay; outline: as §2
[24] = system: Quadruplex DNA [UNDEFINED MUTATION]; experiment: Binding affinity to telomeric Htg24 G-quadruplex DNA G15T mutant (unknown origin) assessed as fluorescence signal at 5 uM under pH condition 7.4 by fluorescence titration analysis; type: nucleic-acid assay; details: Homo sapiens

With CN(C)c1ccc(/C=C/c2cc(/C=C3\Sc4ccccc4N3CCCN3CCOCC3)c3ccccc3[n+]2C)cc1.[I-] the Activity (Quadruplex DNA [1]) was “Active”, the Activity (HeLa [2]) was “Active” and the Activity (Quadruplex DNA [3]) was “Active”. It also gave a fold change (FC) (Quadruplex DNA [4]) of 120, a Kd (DNA) of 2970 nM and an IC50 (HeLa [5]) of 16.3 µM. The Activity [6] was “Active”, the Activity (HeLa [7]) was “Active” and the Activity [8] was “Active”. The Activity [9] was “Active”, the Activity [10] was “inactive” and the Activity [11] was “Active”. For the same compound, the IC50 (MCF7) was 14.5 µM, the Activity [12] was “Active” and the Kd (Quadruplex DNA [13]) was 710 nM. The Drug uptake [14] was “Active”, the Activity [15] was “Active” and the Activity [16] was “inactive”. For the same compound, the Activity [17] was “Active”, the Activity [18] was “Active” and the Activity [19] was “Active”. The Activity (HeLa [20]) was “Dose-Dependent Effect”, the Activity [21] was “Active” and the Activity [22] was “Active”. For the same compound, the fold change (FC) (Quadruplex DNA [23]) was 120 and the Activity [24] was “inactive”.

— ChEMBL document CHEMBL4834396, “Molecular Recognition and Imaging of Human Telomeric G-Quadruplex DNA in Live Cells: A Systematic Advancement of Thiazole Orange Scaffold To Enhance Binding Specificity and Inhibition of Gene Expression” (J Med Chem, 2021)
